PMC9306949 (Clinical Pharmacology in Drug Development, 2022)
Entries after “also recorded” stand apart in the source; their conditions may differ. Like-named read-outs stand apart in the source and are kept apart here. Marks after values point to notes of the source that are not given here.

How the values were obtained:
[1] = cited from earlier work
[2] = cynomolgus macaques; cited from earlier work
[3] = Safety: treatment-emergent adverse events; assay type: in vivo, human
[4] = cited from earlier work; remark: listed apart in the source
[5] = Urine excretion of navtemadlin and M1; assay type: in vivo, human
[6] = assay type: in vivo, human; details: for exposure in UGT1A1*28 heterozygous poor metabolizers (6/7 TA repeats) vs WT (6/6 TA repeats): Treatment A, n = 16 vs n = 12; for C24: mean (%CV)
[7] = test system: MIC‐1; assay: Serum MIC-1 pharmacodynamics; assay type: in vivo, human; details: for P, baseline predose MIC‐1 concentration / MIC‐1 %CFBC24 (percent change from predose concentration at 24 hours) / MIC‐1 %CFBCmax (percent change from predose concentration at Cmax) / MIC‐1 AUC0‐24 / MIC‐1 AUC0‐inf / MIC‐1 AUC0‐t / MIC‐1 C24 / MIC‐1 FoldC24 (C24/P): serum, mean (%CV)
[8] = test system: MIC‐1; details: patients with solid tumors/MM and AML; cited from earlier work
[9] = cited from earlier work; remark: listed apart in the source
[10] = test system: T, B, and natural killer lymphocytes in peripheral blood; assay: Immunophenotyping of whole blood; assay type: in vivo, human; details: periods 1 and 4; absolute counts and percentages
Outline: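 Healthy adults took single 60-mg oral doses of the test compound. Whole blood (K2EDTA) was drawn at screening, predose on day 1 of periods 1 and 4, and on day 5 (96 h postdose). A validated GLP flow cytometry method gave absolute counts and percentages of peripheral T, B and NK lymphocytes.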

[11] = physiologically based PK modeling; cited from earlier work
[12] = monoprotic carboxylic acid; cited from earlier work
[13] = single 60-mg doses, healthy subjects
[14] = period 1 (old tablet fasted), 0-48 h urine
[15] = Treatment A: 60 mg new tablet fasted
[16] = Treatment B: 60 mg new tablet fed
[17] = Treatment C: 60 mg old tablet fasted

CC(C)[C@@H](CS(=O)(=O)C(C)C)N1C(=O)[C@@](C)(CC(=O)O)C[C@H](c2cccc(Cl)c2)[C@H]1c1ccc(Cl)cc1 [Navtemadlin]
dose dependence of exposure ([1]; dose range of 15 mg to 480 mg): linear | apparent oral central volume of distribution ([1]; patients with solid tumors): 62.9 L | urinary excretion route [2]: minor excretion route | All TEAEs: Number of Subjects with TEAE ([3]; Treatment A (Combined): new tablet fasted): 5 | All TEAEs: Number of Subjects with TEAE ([3]; Treatment B: new tablet fed): 2 | All TEAEs: Number of Subjects with TEAE ([3]; Treatment C: old tablet fasted (period 1)): Nine | incidence of constipation (TEAE) ([3]; occurred only with treatment C (old tablet, fasted)): 13% | incidence of headache (TEAE) ([3]; occurred with all treatments A, B, and C): 10% | TEAE related to navtemadlin ([3]; reported once, treatment B (new tablet fed)): Headache | discontinuations due to adverse events [3, 13]: without any discontinuations; also recorded: no subject discontinued due to an AE | serious adverse events or deaths [3, 13]: No serious adverse events or deaths occurred; also recorded: No deaths or serious AEs occurred | severity of adverse events [3, 13]: mild | protein‐bound [4]: 97.5% | mean amount excreted in urine [5, 14]: 12.1 µg | mean fraction of dose excreted in urine [5, 14]: 0.02% | urine excretion ([5]; single 60-mg dose, healthy subjects): negligible | delay of tmax after a meal ([6]; B vs A: new tablet fed vs fasted): 1 h | exposure in UGT1A1*28 heterozygous poor metabolizers (6/7 TA repeats) vs WT (6/6 TA repeats) [6]: slightly lower | exposure in UGT1A1*28 heterozygous poor metabolizers (6/7 TA repeats) vs WT (6/6 TA repeats) ([6]; listed as navtemadlin): generally comparable | time of second peak after dosing (enterohepatic recirculation) ([6]; all 3 treatments): around 10 hours | tmax ([6]; human, plasma, oral, 60 mg): 2.01 h | PK in H. pylori–positive vs H. pylori–negative subjects ([6]; n = 12 positive vs n = 18 negative): not markedly different; also recorded: not markedly affected | decrease in extent of exposure (AUC0‐24, AUC0‐t, AUC0‐inf) with a high‐fat meal ([6]; new tablet fed vs fasted): 12% to 18% | intersubject variability, AUC0‐24 %CV ([6]; new tablet, fasted): 55% | intersubject variability, Cmax %CV ([6]; new tablet, fasted): 66% | difference in median tmax between fed and fasted conditions, significance ([6]; new tablet, Wilcoxon signed-rank, alpha level of 0.1): statistically significant | C24 ([6]; plasma, Treatment A: 60-mg new tablet, fasted): 37.4 (83.9); 60 ng/mL | C24 ([6]; plasma, Treatment B: 60-mg new tablet, fed (high-fat meal)): 29.3 (83.3); 30 ng/mL | C24 ([6]; plasma, Treatment C: 60-mg old tablet, fasted): 29.3 (83.6); 30 ng/mL | intrasubject variability of PK parameters ([6]; reference formulation: new tablet, fasted): < 30% | tmax, difference of medians (90%CI) ([6]; test-reference: B (new tablet fed) minus A (new tablet fasted)): 0.5 (0.004‐0.9) ^e , ^f h | tmax, difference of medians (90%CI) ([6]; test-reference: C (old tablet fasted) minus A (new tablet fasted)): 0.1 (–0.3 to 0.6) ^e , ^f h | pharmacodynamic half‐life of MIC‐1 serum elevations ([7]; 60‐mg dose, healthy subjects): > 20 h | correlation navtemadlin AUC0‐t vs MIC‐1 AUC0‐t, intercept ([7]; Treatment A, AUC in nM • h): 1.97 | correlation navtemadlin AUC0‐t vs MIC‐1 AUC0‐t, slope ([7]; Treatment A, AUC in nM • h): 0.0006 | P, baseline predose MIC‐1 concentration ([7]; Treatment A: 60 mg new tablet fasted (periods 2-4)): 170 (119.8); 60 pg/mL | MIC‐1 %CFBC24 (percent change from predose concentration at 24 hours) [7, 15]: 2297 (101); 60% | MIC‐1 %CFBCmax (percent change from predose concentration at Cmax) [7, 15]: 3759 (103.5); 60% | MIC‐1 AUC0‐24 [7, 15]: 32743 (49.4); 60 pg • h/mL | MIC‐1 AUC0‐inf [7, 15]: 96215 (51.9); 31 pg • h/mL | MIC‐1 AUC0‐t [7, 15]: 89409 (48.7); 60 pg • h/mL | MIC‐1 C24 [7, 15]: 1318 (50.5); 60 pg/mL | MIC‐1 FoldC24 (C24/P) [7, 15]: 24.0 (96.8); 60 | P, baseline predose MIC‐1 concentration ([7]; Treatment B: 60 mg new tablet fed (periods 2-4)): 214 (133.2); 30 pg/mL | MIC‐1 %CFBC24 (percent change from predose concentration at 24 hours) [7, 16]: 1778 (115.5); 30% | MIC‐1 %CFBCmax (percent change from predose concentration at Cmax) [7, 16]: 2684 (115.7); 30% | MIC‐1 AUC0‐24 [7, 16]: 29820 (52.7); 30 pg • h/mL | MIC‐1 AUC0‐inf [7, 16]: 67607 (35.1); 16 pg • h/mL | MIC‐1 AUC0‐t [7, 16]: 81332 (54.2); 30 pg • h/mL | MIC‐1 C24 [7, 16]: 1209 (47.7); 30 pg/mL | MIC‐1 FoldC24 (C24/P) [7, 16]: 18.8 (109.4); 30 | P, baseline predose MIC‐1 concentration ([7]; Treatment C: 60 mg old tablet fasted (period 1)): 505 (41); 30 pg/mL | MIC‐1 %CFBC24 (percent change from predose concentration at 24 hours) [7, 17]: 139 (61.8); 30% | MIC‐1 %CFBCmax (percent change from predose concentration at Cmax) [7, 17]: 393 (62.5); 30% | MIC‐1 AUC0‐24 [7, 17]: 34365 (53.4); 30 pg • h/mL | MIC‐1 AUC0‐inf [7, 17]: 110915 (30.5); 4 pg • h/mL | MIC‐1 AUC0‐t [7, 17]: 91175 (38.5); 30 pg • h/mL | MIC‐1 C24 [7, 17]: 1144 (38.4); 30 pg/mL | MIC‐1 FoldC24 (C24/P) [7, 17]: 2.39 (36); 30 | effect on serum PD marker MIC‐1 [8]: dose‐ and plasma concentration–dependent increases | solubility, pH dependence [9]: increases with increasing pH | lymphocyte subsets and monocytes, postdose (96 hours) vs predose [10]: did not differ | fraction absorbed [11]: ~100% | pKa [12]: 4.35
